Measurements as given in ChEMBL document CHEMBL2086314, “Synthesis and anticonvulsant activity of new N-Mannich bases derived from 3-(2-fluorophenyl)- and 3-(2-bromophenyl)-pyrrolidine-2,5-diones. Part II” (Bioorg Med Chem, 2012).
Active and inactive are the calls of the source. The calls are words filed in the database; no cut-off is given here.

Assays:
Mus musculus [1] = assay: Anticonvulsant activity in CF-1 albino mouse assessed as protection from maximal electric shock-induced seizures at 300 mg/kg, ip measured after 0.5 hrs; format: functional, organism-based; design: dose 300 mg/kg
Procedure, shortened: (§1)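 Male CF-1 mice dosed ip at 30, 100 or 300 mg/kg, suspension in 0.5% methylcellulose/water. MES: corneal electrodes primed with electrolyte containing anaesthetic, 50 mA, 60 Hz, 0.2 s. Examined 0.5 and 4 h after dosing. Value is the minimum dose protecting half or more of the animals.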

Mus musculus [2] = assay: Anticonvulsant activity in ip dosed CF-1 albino mouse assessed as protection from maximal electric shock-induced seizures measured after 4 hrs; format: functional; details: read-out: MED; procedure, shortened: as §1
Mus musculus [3] = assay: Neurotoxicity in ip dosed CF-1 albino mouse assessed as motor impairment measured after 0.5 hrs by rotarod test; format: toxicity, organism-based; details: in vivo
Procedure, shortened: (§2)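 Rotarod neurotoxicity in male CF-1 mice given ip doses of 30, 100 or 300 mg/kg (0.5% methylcellulose suspension), examined 0.5 and 4 h after dosing. Impairment means failing to hold balance on the rod for 1 min. Value is the minimum dose causing toxicity in half or more of the animals; response comments are recorded.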

Mus musculus [4] = assay: Neurotoxicity in CF-1 albino mouse assessed as motor impairment at 300 mg/kg, ip measured after 4 hrs by rotarod test; format: toxicity, organism-based; design: dose 300 mg/kg, route intraperitoneal; details: in vivo; procedure, shortened: as §2
Mus musculus [5] = assay: Anticonvulsant activity in ip dosed CF-1 albino mouse assessed as protection against subcutaneous pentylenetetrazol-induced seizures measured after 0.5 hrs; format: functional; details: read-out: MED
Procedure, shortened: (§3)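 scPTZ test in male CF-1 mice. Compound suspended in 0.5% methylcellulose/water, ip at 30, 100 or 300 mg/kg. Pentylenetetrazole 85 mg/kg (CD97, clonic seizures lasting at least 5 s) given subcutaneously at the test time, read at 0.5 and 4 h. Value is the minimum dose protecting half or more of the animals.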

Mus musculus [6] = assay: Anticonvulsant activity in CF-1 albino mouse assessed as protection against subcutaneous pentylenetetrazol-induced seizures at 300 mg/kg, ip measured after 4 hrs; format: functional, organism-based; design: dose 300 mg/kg; procedure, shortened: as §3
Mus musculus [7] = assay: Neurotoxicity in CF-1 albino mouse assessed as myoclonic jerks at 300 mg/kg, ip measured after 0.5 hrs by rotarod test; format: toxicity, organism-based; design: dose 300 mg/kg, route intraperitoneal; details: in vivo
Mus musculus [8] = assay: Anticonvulsant activity in CF-1 albino mouse assessed as protection from maximal electric shock-induced seizures at 300 mg/kg, ip measured after 4 hrs; format: functional, organism-based; design: dose 300 mg/kg; procedure, shortened: as §1
Mus musculus [9] = assay: Neurotoxicity in CF-1 albino mouse assessed as motor impairment at 300 mg/kg, ip measured after 0.5 hrs by rotarod test; format: toxicity, organism-based; design: dose 300 mg/kg, route intraperitoneal; details: in vivo; procedure, shortened: as §2
Mus musculus [10] = assay: Anticonvulsant activity in CF-1 albino mouse assessed as protection against subcutaneous pentylenetetrazol-induced seizures at 300 mg/kg, ip measured after 0.5 hrs; format: functional, organism-based; design: dose 300 mg/kg; procedure, shortened: as §3
Rattus norvegicus [11] = assay: Anticonvulsant activity in Sprague-Dawley rat assessed as protection from maximum electric shock-induced seizures at 30 mg/kg, po measured after 0.25 hrs; format: functional
Procedure, shortened: (§4)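 Male Sprague–Dawley rats, four per group, given 30 mg/kg orally as a suspension in 0.5% methylcellulose/water. MES stimulus 150 mA, 60 Hz, 0.2 s via corneal electrodes. Tested at 0.25, 0.5, 1, 2 and 4 h; value is rats protected out of four.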

Rattus norvegicus [12] = assay: Anticonvulsant activity in Sprague-Dawley rat assessed as protection from maximum electric shock-induced seizures at 30 mg/kg, po measured after 0.5 hrs; format: functional; procedure, shortened: as §4
Rattus norvegicus [13] = assay: Anticonvulsant activity in Sprague-Dawley rat assessed as protection from maximum electric shock-induced seizures at 30 mg/kg, po measured after 1 hr; format: functional; procedure, shortened: as §4
Rattus norvegicus [14] = assay: Anticonvulsant activity in Sprague-Dawley rat assessed as protection from maximum electric shock-induced seizures at 30 mg/kg, po measured after 2 hrs; format: functional; procedure, shortened: as §4
Rattus norvegicus [15] = assay: Anticonvulsant activity in Sprague-Dawley rat assessed as protection from maximum electric shock-induced seizures at 30 mg/kg, po measured after 4 hrs; format: functional; procedure, shortened: as §4
Rattus norvegicus [16] = assay: Neurotoxicity in Sprague-Dawley rat assessed as motor impairment at 30 mg/kg, po by rotarod test; format: toxicity, organism-based; design: dose 30 mg/kg, route oral; details: in vivo
Procedure, shortened: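 Male Sprague–Dawley rats, four animals, oral 30 mg/kg in 0.5% methylcellulose/water. Motor impairment on the rotarod (failure to keep balance for 1 min) assessed alongside MES at five times from 0.25 to 4 h.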

Rattus norvegicus [17] = assay: Anticonvulsant activity in po dosed Sprague-Dawley rat assessed as protection from maximum electric shock-induced seizures; format: functional
Procedure, shortened: (§5)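 Male Sprague–Dawley rats dosed orally (0.5% methylcellulose suspension). MES 150 mA, 60 Hz, 0.2 s; rotarod impairment is failure to keep balance for 1 min. Groups of eight, at the previously estimated time of peak effect, with doses varied until at least three points fell in the 10–90% range. ED50/TD50 with 95% confidence intervals from regression; PI = TD50/ED50.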

Rattus norvegicus [18] = assay: Anticonvulsant activity in po dosed maximum electric shock-induced Sprague-Dawley rat assessed as time of peak effect; format: functional; procedure, shortened: as §5
Mus musculus [19] = assay: Anticonvulsant activity in ip dosed CF-1 albino mouse assessed as protection from maximal electric shock-induced seizures measured after 0.5 hrs; format: functional; details: read-out: MED; procedure, shortened: as §1
[20] = Neurotoxicity in po dosed Sprague-Dawley rat assessed as motor impairment measured at time of peak effect by rotarod test; format: toxicity, organism-based; details: in vivo; procedure, shortened: as §5
Mus musculus [21] = assay: Anticonvulsant activity in CF-1 albino mouse assessed as protection against 6 Hz psychomotor seizure at 100 mg/kg, ip measured after 0.25 hrs; format: functional; details: route intraperitoneal
Procedure, shortened: (§6)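 6-Hz psychomotor seizure in male CF-1 mice, compound suspended in 0.5% methylcellulose/water, given ip (100 or 75 mg/kg). Corneal stimulation with 0.2 ms monopolar rectangular pulses at 6 Hz for 3 s, 32 mA, constant-current device. Protected if normal exploratory behaviour resumes within 10 s. Tested 0.25–4 h after dosing; value is mice protected out of four.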

Mus musculus [22] = assay: Anticonvulsant activity in CF-1 albino mouse assessed as protection against 6 Hz psychomotor seizure at 100 mg/kg, ip measured after 0.5 hrs; format: functional; details: route intraperitoneal; procedure, shortened: as §6
Mus musculus [23] = assay: Anticonvulsant activity in CF-1 albino mouse assessed as protection against 6 Hz psychomotor seizure at 100 mg/kg, ip measured after 1 hr; format: functional; details: route intraperitoneal; procedure, shortened: as §6
Mus musculus [24] = assay: Anticonvulsant activity in CF-1 albino mouse assessed as protection against 6 Hz psychomotor seizure at 100 mg/kg, ip measured after 2 hrs; format: functional; details: route intraperitoneal; procedure, shortened: as §6
Mus musculus [25] = assay: Anticonvulsant activity in CF-1 albino mouse assessed as protection against 6 Hz psychomotor seizure at 100 mg/kg, ip measured after 4 hrs; format: functional; details: route intraperitoneal; procedure, shortened: as §6
Mus musculus [26] = assay: Anticonvulsant activity in ip dosed CF-1 albino mouse assessed as protection against subcutaneous pentylenetetrazol-induced seizures measured after 4 hrs; format: functional; details: read-out: MED; procedure, shortened: as §3
Mus musculus [27] = assay: Neurotoxicity in CF-1 albino mouse assessed as motor impairment, ip measured after 4 hrs by rotarod test; format: toxicity, organism-based; details: in vivo
Rattus norvegicus [28] = organism: Rattus norvegicus; assay: Protective index, ratio of TD50 for Sprague-Dawley rat to ED50 for Sprague-Dawley rat assessed as protection from maximum electric shock-induced seizures; format: functional; procedure, shortened: as §5
Mus musculus [29] = organism: Mus musculus; assay: Protective index, ratio of TD50 for CF-1 albino mouse to ED50 for CF-1 albino mouse assessed as protection from maximum electric shock-induced seizures; format: functional
Procedure, shortened: (§7)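 ED50 and TD50 determined in male CF-1 mice after ip dosing (0.5% methylcellulose suspension) at the previously estimated time of peak effect. MES 50 mA, 60 Hz, 0.2 s. Groups of eight, with doses varied until at least three points fell between 10–90% protection or motor impairment. Regression gives ED50/TD50 with 95% confidence intervals; PI = TD50/ED50.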

Mus musculus [30] = assay: Anticonvulsant activity in ip dosed maximal electric shock-induced CF-1 albino mouse assessed as time of peak effect; format: functional; procedure, shortened: as §7

| SMILES | Activity (Mus musculus [1]) | minimal effective dose (Mus musculus [2]) | MTC (Mus musculus [3]) | Activity (Mus musculus [4]) | minimal effective dose (Mus musculus [5]) | Activity (Mus musculus [6]) | Activity (Mus musculus [8]) | Activity (Mus musculus [9]) | Activity (Mus musculus [10]) | Activity (Rattus norvegicus [11]) | Activity (Rattus norvegicus [12]) | Activity (Rattus norvegicus [13]) | Activity (Rattus norvegicus [14]) | Activity (Rattus norvegicus [15]) | Activity (Rattus norvegicus [16]) | Time (Rattus norvegicus [18]) | also measured |
| --- | --- | --- | --- | --- | --- | --- | --- | --- | --- | --- | --- | --- | --- | --- | --- | --- | --- |
| O=C1CC(c2ccccc2F)C(=O)N1CN1CCN(c2ncccn2)CC1 (racemic) | inactive | 100 mg/kg | 300 mg/kg | Non-toxic | 300 mg/kg | inactive |  |  |  |  |  |  |  |  |  |  | Activity (Mus musculus [7]): Toxic |
| O=C1CC(c2ccccc2F)C(=O)N1CN1CCN(C2CCCCC2)CC1 (racemic) | inactive |  |  | Non-toxic |  | inactive | inactive | Non-toxic | inactive |  |  |  |  |  |  |  |  |
| O=C1CC(c2ccccc2Br)C(=O)N1CN1CCN(C2CCCCC2)CC1 (racemic) | inactive | 100 mg/kg |  | Non-toxic |  | inactive |  | Non-toxic | inactive | 50% | 50% | 100% | 25% | 25% | Non-toxic | 2 h | ED50 (Rattus norvegicus [17]): < 240 mg/kg |
| O=C1CC(c2ccccc2Br)C(=O)N1CN1CCOCC1 (racemic) |  | 100 mg/kg | 300 mg/kg | Non-toxic | 300 mg/kg | inactive |  |  |  | 0% | 0% | 0% | 0% | 25% | Non-toxic |  | minimal effective dose (Mus musculus [19]): 100 mg/kg |
| O=C1CC(c2ccccc2F)C(=O)N1CN1CCN(c2ccccc2)CC1 (racemic) | inactive | 300 mg/kg | 300 mg/kg | Non-toxic |  |  |  |  |  |  |  |  |  |  |  |  |  |
| O=C1CC(c2ccccc2F)C(=O)N1CN1CCN(c2ccccc2F)CC1 (racemic) | inactive |  |  | Non-toxic |  |  | inactive | Non-toxic |  |  |  |  |  |  |  |  |  |
| Cl.Cl.O=C1CC(c2ccccc2F)C(=O)N1CN1CCN(CCO)CC1 (racemic) |  | 100 mg/kg |  | Non-toxic | 300 mg/kg | inactive |  | Non-toxic |  | 25% | 25% | 50% | 25% | 25% | Non-toxic | 0.5 h | Activity (Mus musculus [7]): Toxic; ED50 (Rattus norvegicus [17]): > 500 mg/kg; TD50 [20]: > 500 mg/kg; Activity (Mus musculus [21]): 50%; Activity (Mus musculus [22]): 25%; Activity (Mus musculus [23]): 0%; Activity (Mus musculus [24]): 0%; Activity (Mus musculus [25]): 0% |
| CCC1(C)CC(=O)NC1=O (stereo not given) [ETHOSUXIMIDE] | inactive |  |  | Non-toxic | 100 mg/kg |  | inactive | Non-toxic |  |  |  |  |  |  |  |  | minimal effective dose (Mus musculus [26]): 300 mg/kg |
| O=C1NC(=O)C(c2ccccc2)(c2ccccc2)N1 [PHENYTOIN] |  | 30 mg/kg | 100 mg/kg |  |  | inactive |  |  | inactive | 25% | 100% | 75% | 75% | 75% | Non-toxic | 2 h | minimal effective dose (Mus musculus [19]): 30 mg/kg; MTC (Mus musculus [27]): 100 mg/kg; TD50 [20]: > 100 mg/kg; Ratio TD50/ED50 (Rattus norvegicus [28]): 3.6; Ratio TD50/ED50 (Mus musculus [29]): 7.74; Time (Mus musculus [30]): 1 h |
